Laboratory results taken from ChEMBL document CHEMBL3351232, “Flemingins G-O, cytotoxic and antioxidant constituents of the leaves of Flemingia grahamiana” (J Nat Prod, 2014).

Legend:
[1] = Antioxidant activity assessed as DPPH scavenging activity after 30 mins by spectrophotometry; assay type: physicochemical; conditions: 0.5 h; read-out: ED50 (the source's name)
In short: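 Samples prepared in double-distilled methanol at 320, 160, 80, 40, 20, 10, 5 and 2.5 μg/mL. 1.0 mL added to 2.0 mL of 76 μM DPPH in methanol, held 30 min at room temperature, remaining DPPH read at 517 nm. Control was methanol plus DPPH; quercetin served as positive control. EC50 (50% absorbance decrease) obtained from a plot of % scavenged versus initial concentration.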

MCF7 = experiment: Cytotoxicity against human MCF7 cells after 48 hrs by PrestoBlue cell viability assay; assay type: functional, cell-based; conditions: MCF7, 48 h
In short: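 MCF-7 cells grown in DMEM with 10% FBS, 2 mM L-glutamine, penicillin and streptomycin, 37 °C, 5% CO2. Seeded for exponential growth, then after 24 h switched to medium containing compound or DMSO vehicle (0.1% or 1.0% v/v). Viability read by PrestoBlue fluorescence after 48 h, as % of vehicle control. Six replicates, at least three independent experiments, means ± SE.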

[2] = Activity index, ratio of compound ED50 to quercetin ED50 for antioxidant activity assessed as DPPH scavenging activity after 30 mins by spectrophotometry

| EC50 [1] | Structure (SMILES) | IC50 (MCF7) | Ratio ED50 [2] |
| --- | --- | --- | --- |
| 7.8 µM | CC(C)=CCCC1(C)C=Cc2c(O)c(C(=O)/C=C/c3c(O)cccc3O)cc(O)c2O1 (stereo not given) | > 237 µM | 3.1 |
| 4.4 µM | CC(C)=CCCC1(C)C=Cc2c(O)c(C(=O)/C=C/c3ccccc3O)cc(O)c2O1 (stereo not given) | 8.9 µM | 1.8 |
| – | CC(C)(O)/C=C/CC1(C)C=Cc2c(O)c(C(=O)/C=C/c3ccccc3O)cc(O)c2O1 (stereo not given) | > 236 µM | – |
| – | CC(C)n1nc(C#Cc2ccncc2)c2c(N)ncnc21 | 5 µM | – |
| – | C=C(C)C(O)CCC1(C)C=Cc2c(O)c(C(=O)/C=C/c3ccccc3O)cc(O)c2O1 (mixture of isomers) | > 236 µM | – |
| – | Cc1cc(O)c2c(c1)C(=O)c1cc(O)cc(O)c1C2=O [EMODIN] | 317 µM | – |
| – | CC(C)(O)/C=C/CC1(C)C=Cc2c(O)c(C(=O)/C=C/c3cc(O)ccc3O)cc(O)c2O1 (stereo not given) | > 228 µM | – |
| 5.9 µM | CC(C)=CCCC1(C)C=Cc2c(O)c(C(=O)/C=C/c3cc(O)ccc3O)cc(O)c2O1 (stereo not given) | 7.6 µM | 2.4 |
| 8.3 µM | C=C(C)C(O)CCC1(C)C=Cc2c(O)c(C(=O)/C=C/c3cc(O)ccc3O)cc(O)c2O1 (stereo not given) | 221 µM | 3.3 |
| 8.9 µM | C=C(C)C(O)CCC1(C)C=Cc2c(O)c(C(=O)/C=C/c3c(O)cccc3O)cc(O)c2O1 (stereo not given) | – | 3.5 |

| Structure (SMILES) | EC50 [1] | IC50 (MCF7) | Ratio ED50 [2] |
| --- | --- | --- | --- |
| O=c1c(O)c(-c2ccc(O)c(O)c2)oc2cc(O)cc(O)c12 [QUERCETIN] | 2.5 µM | – | – |
